Reference: PMC9942872 (Proceedings of the National Academy of Sciences of the …, 2023)

Molecular target: T1, NaLdpA (Novosphingobium aromaticivorans, UniProt Q2G4I2)
T1 sequence (Q2G4I2 1-243): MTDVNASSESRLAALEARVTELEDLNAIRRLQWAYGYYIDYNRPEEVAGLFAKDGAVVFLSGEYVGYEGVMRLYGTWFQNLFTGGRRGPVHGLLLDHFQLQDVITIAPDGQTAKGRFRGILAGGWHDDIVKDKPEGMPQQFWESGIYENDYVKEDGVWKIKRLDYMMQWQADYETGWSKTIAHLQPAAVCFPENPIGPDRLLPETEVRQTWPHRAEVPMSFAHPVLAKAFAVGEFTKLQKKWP
Assay: spectrophotometric lignostilbene production, product inhibition
Type: biochemical
Outline: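 Recombinant polyHis-tagged enzyme expressed in E. coli, purified by chromatography and stored at −80 °C. Reactions were run in air-saturated MOPS (I = 0.1 M), pH 7.0, at 25 °C. Erythro-DGPD substrate concentration was varied, with lignostilbene added at 0, 1, 2, 4 or 10 μM.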

Molecule `COc1cc(/C=C/c2ccc(O)c(OC)c2)ccc1O` [lignostilbene] has a Ki of 330 ± 30 nM.
